# Calls of active or inactive are those of the source. The rule behind the calls is not given here.
# Tests used:
# Mus musculus [1] = assay: Antidepressant activity in mouse assessed as decrease in duration of immobility at 10 mg/kg, po during final 5 mins of the 6 mins session by forced swimming test; assay type: functional
# Outline: (§1)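 Mice swam 10 min in a 25-cm glass cylinder (10 cm diameter) holding 15 cm of water at 23 1 °C. Twenty-four hours later, drug was given po 60 min before retesting. Immobility (floating upright with only small movements keeping head above water) was totalled over the last 5 min of the 6-min test.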
# Mus musculus [2] = assay: Antidepressant activity in mouse assessed as decrease in duration of immobility at 100 mg/kg, po during final 5 mins of the 6 mins session by forced swimming test; assay type: functional; set-up: scale not given: the % may be the effect or the level left; outline: as §1
# [3] = Elimination half life in rat at 5 mg/kg, po; assay type: ADME, organism-based; set-up: dose 5 mg/kg, route oral; conditions: in vivo, read-out: beta t1/2 (converted)
# Outline: (§2)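 Rats dosed once with the HCl salt, either i.v. at 1 mg/kg (n = 2 or 3) or orally at 5 mg/kg (n = 3). Plasma and brain levels were followed to derive Cmax, Clast, Tmax, t1/2, AUC, dose-normalised AUC, oral bioavailability (F) and the brain/plasma ratio.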
# [4] = Half life in rat plasma; assay type: ADME, cell-free; outline: as §2
# [5] = Oral bioavailability in rat at 5 mg/kg; assay type: ADME, organism-based; conditions: in vivo; outline: as §2
# [6] = Cmax in rat plasma; assay type: ADME, organism-based; outline: as §2
# Brain = assay: Clast in rat brain; assay type: ADME, tissue-based; conditions: in vivo; outline: as §2
# Rattus norvegicus [7] = assay: Clast in rat at 1 mg/kg, iv; assay type: ADME, organism-based; set-up: dose 1 mg/kg, route intravenous; conditions: in vivo; outline: as §2
# [8] = Cmax in rat brain; assay type: ADME, organism-based; outline: as §2
# [9] = Half life in rat brain; assay type: ADME, tissue-based; outline: as §2
# [10] = Half life in rat at 1 mg/kg, iv; assay type: ADME, organism-based; set-up: dose 1 mg/kg, route intravenous; conditions: in vivo; outline: as §2
# Plasma = assay: Clast in rat plasma; assay type: ADME, cell-free; outline: as §2
# [11] = AUC in rat plasma; assay type: ADME, cell-free; outline: as §2
# [12] = Cmax in rat at 1 mg/kg, iv; assay type: ADME, organism-based; set-up: dose 1 mg/kg, route intravenous; conditions: in vivo; outline: as §2
# [13] = Tmax in rat brain; assay type: ADME, tissue-based; outline: as §2
# [14] = Tmax in rat plasma; assay type: ADME, cell-free; outline: as §2
# Rattus norvegicus [15] = assay: Dose normalized AUC (0 to infinity) in rat at 1 mg/kg, iv; assay type: ADME, organism-based; set-up: dose 1 mg/kg, route intravenous; conditions: in vivo; outline: as §2
# [16] = AUC (0 to infinity) in rat at 5 mg/kg, po; assay type: ADME, organism-based; set-up: time infinity, dose 5 mg/kg, route oral; conditions: plasma; outline: as §2
# Rattus norvegicus [17] = assay: Clast in rat at 5 mg/kg, po; assay type: ADME, organism-based; set-up: dose 5 mg/kg, route oral; conditions: in vivo; outline: as §2
# [18] = Cmax in rat at 5 mg/kg, po; assay type: ADME, organism-based; set-up: dose 5 mg/kg, route oral; conditions: in vivo; outline: as §2
# [19] = AUC (0 to infinity) in rat at 1 mg/kg, iv; assay type: ADME, organism-based, Plasma; set-up: time infinity, dose 1 mg/kg, route intravenous; conditions: plasma; outline: as §2
# [20] = Ratio of drug level in brain to plasma in rat; assay type: ADME, cell-free; outline: as §2
# [21] = AUC in rat brain; assay type: ADME, tissue-based; outline: as §2
# Rattus norvegicus [22] = assay: Dose normalized AUCirlf in rat at 5 mg/kg, po; assay type: ADME, organism-based; set-up: dose 5 mg/kg, route oral; conditions: in vivo; outline: as §2
# [23] = Tmax in rat at 5 mg/kg, po; assay type: ADME, organism-based; set-up: dose 5 mg/kg, route oral; conditions: in vivo; outline: as §2
# [24] = target: 5-hydroxytryptamine receptor 2A (Homo sapiens, UniProt P28223); assay: Displacement of [3H]ketanserin from human recombinant 5-HT2A receptor expressed in CHO-K1 cells after 60 mins; assay type: cell-based
# Chain of 5-hydroxytryptamine receptor 2A (P28223 whole entry): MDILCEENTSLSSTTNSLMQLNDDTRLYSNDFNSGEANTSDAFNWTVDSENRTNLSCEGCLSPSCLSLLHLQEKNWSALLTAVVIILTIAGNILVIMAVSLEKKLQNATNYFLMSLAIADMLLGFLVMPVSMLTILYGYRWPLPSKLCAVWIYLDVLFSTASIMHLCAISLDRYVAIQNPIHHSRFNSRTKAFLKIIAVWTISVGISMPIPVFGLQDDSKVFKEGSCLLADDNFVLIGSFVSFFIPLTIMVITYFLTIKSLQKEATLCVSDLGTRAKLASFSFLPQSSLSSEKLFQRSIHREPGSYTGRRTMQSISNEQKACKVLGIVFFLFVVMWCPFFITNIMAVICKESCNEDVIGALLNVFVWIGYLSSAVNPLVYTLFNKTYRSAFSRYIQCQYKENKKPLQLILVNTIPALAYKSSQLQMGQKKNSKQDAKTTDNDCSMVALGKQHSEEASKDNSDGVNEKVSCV
# Outline: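 Membranes were from CHO-K1 cells stably expressing 5-HT2A. Radioligand was at 1 nM, with mianserin defining nonspecific binding. Incubation ran 60 min at 27 °C in 50 mM Tris–HCl pH 7.4 with 4 mM CaCl2 and 0.1% ascorbic acid. Harvesting was by filtration through glass-fibre filters presoaked in 0.5% PEI.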
# [25] = target: Sodium-dependent serotonin transporter (Homo sapiens, UniProt P31645); assay: Displacement of [3H]imipramine from human SERT expressed in HEK293 cells after 30 mins by rapid filtration assay; assay type: cell-based
# Chain of Sodium-dependent serotonin transporter (P31645 whole entry): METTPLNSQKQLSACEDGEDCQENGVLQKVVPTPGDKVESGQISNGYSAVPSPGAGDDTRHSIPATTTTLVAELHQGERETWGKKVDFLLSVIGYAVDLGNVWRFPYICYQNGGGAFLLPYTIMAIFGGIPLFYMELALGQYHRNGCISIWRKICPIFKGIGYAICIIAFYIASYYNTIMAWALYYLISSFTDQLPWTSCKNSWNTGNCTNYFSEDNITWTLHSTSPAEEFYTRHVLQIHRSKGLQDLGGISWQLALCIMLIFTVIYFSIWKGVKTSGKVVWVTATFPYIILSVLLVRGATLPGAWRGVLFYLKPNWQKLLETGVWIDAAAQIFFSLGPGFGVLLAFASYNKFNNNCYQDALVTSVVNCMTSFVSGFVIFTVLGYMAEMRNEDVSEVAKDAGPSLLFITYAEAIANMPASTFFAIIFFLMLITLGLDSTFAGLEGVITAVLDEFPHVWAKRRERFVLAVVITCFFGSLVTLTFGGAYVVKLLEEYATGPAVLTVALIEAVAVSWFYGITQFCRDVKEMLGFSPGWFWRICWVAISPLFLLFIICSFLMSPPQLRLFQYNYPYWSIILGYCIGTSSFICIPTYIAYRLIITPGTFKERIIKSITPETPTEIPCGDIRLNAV
# Outline: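 Frozen membranes were from HEK293 cells expressing human SERT, with 4 nM [3H]imipramine in 50 mM Tris–HCl pH 7.4, 120 mM NaCl and 5 mM KCl. Unlabelled imipramine defined nonspecific binding. Incubation ran 30 min at 27 °C, terminated by rapid filtration through 0.5% PEI-presoaked glass-fibre filters.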
# [26] = target: T1, 5-hydroxytryptamine receptor 2C (Homo sapiens, UniProt P28335); assay: Displacement of [3H]mesulergine from human recombinant 5-HT2C receptor expressed in CHO-K1 cells after 60 mins by rapid filtration assay; assay type: cell-based
# T1 sequence (P28335 whole entry): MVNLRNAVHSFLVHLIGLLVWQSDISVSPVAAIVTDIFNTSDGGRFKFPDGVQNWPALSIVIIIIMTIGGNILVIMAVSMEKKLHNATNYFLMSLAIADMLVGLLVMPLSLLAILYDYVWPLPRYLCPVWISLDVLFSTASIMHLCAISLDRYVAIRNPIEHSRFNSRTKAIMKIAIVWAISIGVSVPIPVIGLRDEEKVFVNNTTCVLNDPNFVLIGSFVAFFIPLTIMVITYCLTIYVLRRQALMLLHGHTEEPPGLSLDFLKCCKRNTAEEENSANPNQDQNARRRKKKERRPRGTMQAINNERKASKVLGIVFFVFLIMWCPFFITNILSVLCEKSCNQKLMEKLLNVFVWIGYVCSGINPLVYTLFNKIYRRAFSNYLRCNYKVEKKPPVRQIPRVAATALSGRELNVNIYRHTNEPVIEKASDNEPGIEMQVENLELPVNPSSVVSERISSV
# Outline: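 Frozen membranes were from CHO-K1 cells stably expressing human recombinant 5-HT2C, with 1.4 nM [3H]mesulergine. Buffer was 50 mM Tris–HCl pH 7.4, 4 mM CaCl2 and 0.1% ascorbic acid, with methiothepin for nonspecific binding. Incubation ran 60 min at 27 °C, stopped by rapid filtration through 0.5% PEI-presoaked glass-fibre filters.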
# Mus musculus [27] = assay: Antidepressant activity in mouse assessed as decrease in duration of immobility at 50 mg/kg, po during final 5 mins of the 6 mins session by forced swimming test; assay type: functional, organism-based; set-up: dose 50 mg/kg
# Outline: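 Mice swim for 10 min in a 25-cm glass cylinder (10 cm diameter) holding 15 cm of water at 23 ± 1 °C. They are retested 24 h later for 6 min. Compound is suspended in 3% Tween 80 and given orally 60 min before the test. Total immobility time (floating upright, only small head-keeping movements) is scored over the last 5 min. Means ± S.E.M.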
# Mus musculus [28] = assay: Antidepressant activity in mouse assessed as decrease in duration of immobility at 25 mg/kg, po during final 5 mins of the 6 mins session by forced swimming test; assay type: functional; set-up: scale not given: the % may be the effect or the level left; outline: as §1
# D(3) dopamine receptor = D(3) dopamine receptor (Homo sapiens, UniProt P35462); assay: Inhibition of dopamine D3 receptor
# Chain of D(3) dopamine receptor (P35462 whole entry): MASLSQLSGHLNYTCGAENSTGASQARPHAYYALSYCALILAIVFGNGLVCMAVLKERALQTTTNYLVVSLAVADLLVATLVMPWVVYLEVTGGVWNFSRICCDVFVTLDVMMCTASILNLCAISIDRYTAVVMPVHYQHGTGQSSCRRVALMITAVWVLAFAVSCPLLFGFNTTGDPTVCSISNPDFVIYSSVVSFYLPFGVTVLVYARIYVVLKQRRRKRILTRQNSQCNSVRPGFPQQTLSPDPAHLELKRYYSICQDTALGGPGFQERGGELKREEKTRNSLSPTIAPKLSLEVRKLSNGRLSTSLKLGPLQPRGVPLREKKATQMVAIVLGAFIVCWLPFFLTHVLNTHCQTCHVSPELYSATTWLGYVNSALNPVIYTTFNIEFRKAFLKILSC
# [29] = target: 5-hydroxytryptamine receptor 7 (Homo sapiens, UniProt P34969); assay: Inhibition of 5HT7 receptor
# Chain of 5-hydroxytryptamine receptor 7 (P34969 whole entry): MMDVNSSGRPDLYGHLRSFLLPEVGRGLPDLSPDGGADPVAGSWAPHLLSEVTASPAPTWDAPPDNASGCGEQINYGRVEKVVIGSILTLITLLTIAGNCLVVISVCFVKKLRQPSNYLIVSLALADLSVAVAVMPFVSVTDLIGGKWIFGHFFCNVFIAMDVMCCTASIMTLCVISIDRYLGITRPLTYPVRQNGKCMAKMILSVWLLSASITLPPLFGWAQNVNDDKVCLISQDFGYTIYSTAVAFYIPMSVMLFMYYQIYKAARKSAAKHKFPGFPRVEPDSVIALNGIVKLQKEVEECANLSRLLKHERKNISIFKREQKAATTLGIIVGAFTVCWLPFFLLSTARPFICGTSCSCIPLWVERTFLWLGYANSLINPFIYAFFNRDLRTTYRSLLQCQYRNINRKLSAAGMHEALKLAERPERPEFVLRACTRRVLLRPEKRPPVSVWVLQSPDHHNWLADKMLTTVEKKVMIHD
# [30] = target: 5-hydroxytryptamine receptor 6 (Homo sapiens, UniProt P50406); assay: Inhibition of 5HT6 receptor
# Chain of 5-hydroxytryptamine receptor 6 (P50406 whole entry): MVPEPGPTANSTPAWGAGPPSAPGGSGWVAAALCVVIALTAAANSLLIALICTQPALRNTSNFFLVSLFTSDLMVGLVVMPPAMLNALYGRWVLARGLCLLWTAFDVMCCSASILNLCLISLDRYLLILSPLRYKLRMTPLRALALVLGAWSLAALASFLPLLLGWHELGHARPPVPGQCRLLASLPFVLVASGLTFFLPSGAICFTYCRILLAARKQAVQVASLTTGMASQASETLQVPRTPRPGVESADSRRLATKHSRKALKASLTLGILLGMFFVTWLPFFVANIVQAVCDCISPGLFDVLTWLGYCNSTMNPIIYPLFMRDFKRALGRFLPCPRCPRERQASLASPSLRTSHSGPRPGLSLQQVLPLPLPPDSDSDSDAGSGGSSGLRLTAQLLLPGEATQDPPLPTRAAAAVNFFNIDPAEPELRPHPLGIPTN
# D(4) dopamine receptor = target: T2, D(4) dopamine receptor (Homo sapiens, UniProt P21917); assay: Inhibition of dopamine D4 receptor
# T2 sequence (P21917 whole entry): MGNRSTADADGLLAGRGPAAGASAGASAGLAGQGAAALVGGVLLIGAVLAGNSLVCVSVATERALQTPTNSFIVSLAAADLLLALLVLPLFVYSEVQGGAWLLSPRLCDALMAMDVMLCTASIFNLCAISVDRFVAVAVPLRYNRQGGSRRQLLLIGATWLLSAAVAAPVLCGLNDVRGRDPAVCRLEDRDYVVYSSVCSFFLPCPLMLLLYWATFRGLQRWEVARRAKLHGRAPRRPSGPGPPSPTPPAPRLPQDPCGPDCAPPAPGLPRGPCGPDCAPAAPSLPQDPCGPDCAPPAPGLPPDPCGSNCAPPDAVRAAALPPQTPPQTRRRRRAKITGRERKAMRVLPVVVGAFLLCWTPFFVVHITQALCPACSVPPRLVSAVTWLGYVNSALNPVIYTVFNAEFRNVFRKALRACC
# [31] = target: T3, 5-hydroxytryptamine receptor 1A (Homo sapiens, UniProt P08908); assay: Inhibition of 5HT1A receptor
# T3 sequence (P08908 whole entry): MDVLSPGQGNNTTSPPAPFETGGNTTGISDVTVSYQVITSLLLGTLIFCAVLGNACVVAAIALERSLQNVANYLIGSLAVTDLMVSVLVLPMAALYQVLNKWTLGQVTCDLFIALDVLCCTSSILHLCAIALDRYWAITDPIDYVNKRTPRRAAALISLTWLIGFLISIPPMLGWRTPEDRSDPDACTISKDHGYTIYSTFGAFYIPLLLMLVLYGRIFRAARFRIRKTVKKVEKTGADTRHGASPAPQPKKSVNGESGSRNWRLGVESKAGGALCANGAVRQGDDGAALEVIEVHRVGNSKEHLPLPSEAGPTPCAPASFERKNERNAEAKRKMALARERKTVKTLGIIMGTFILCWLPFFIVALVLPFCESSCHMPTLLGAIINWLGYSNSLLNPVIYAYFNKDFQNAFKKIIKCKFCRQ
# D(2) dopamine receptor = D(2) dopamine receptor (Homo sapiens, UniProt P14416); assay: Inhibition of dopamine D2 receptor
# Chain of D(2) dopamine receptor (P14416 whole entry): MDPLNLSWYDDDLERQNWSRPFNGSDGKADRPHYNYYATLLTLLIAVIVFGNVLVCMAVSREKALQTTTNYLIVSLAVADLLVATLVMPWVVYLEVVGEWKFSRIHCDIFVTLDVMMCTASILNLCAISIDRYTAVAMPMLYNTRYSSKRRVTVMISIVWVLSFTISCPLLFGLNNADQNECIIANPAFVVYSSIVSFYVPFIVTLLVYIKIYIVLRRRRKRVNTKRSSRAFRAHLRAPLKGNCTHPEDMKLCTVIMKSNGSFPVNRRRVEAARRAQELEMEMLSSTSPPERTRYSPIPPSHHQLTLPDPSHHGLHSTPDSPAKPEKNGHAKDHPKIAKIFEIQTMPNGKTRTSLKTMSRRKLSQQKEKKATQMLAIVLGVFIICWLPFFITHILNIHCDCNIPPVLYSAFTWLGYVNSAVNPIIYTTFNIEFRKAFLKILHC
structure (smiles),measurement,setting,value
CCn1c(-c2ccccc2)cc(C(=O)NCCCN2CCN(c3cccc(Cl)c3Cl)CC2)c1C,Activity,Mus musculus [1],inactive
same,Activity,Mus musculus [2],<25%
Cc1[nH]c(-c2ccccc2)cc1C(=O)NCCCN1CCN(c2cccc(Cl)c2Cl)CC1 [listing 1 of 2 here],Activity,Mus musculus [1],inactive
same,Activity,Mus musculus [2],Active
Cc1c(C(=O)NCCCN2CCN(c3cccc(Cl)c3Cl)CC2)cc(-c2ccccc2)n1C.Cl,half-life,[3],3.14 h
same,half-life,[4],3.71 h
same,bioavailability,[5],24.8%
same,Cmax,[6],70 ng/mL
same,Clast,Brain,20 ng/mL
same,Clast,Rattus norvegicus [7],8 ng/mL
same,Cmax,[8],30 ng/mL
same,half-life,[9],4.28 h
same,half-life,[10],2.82 h
same,Clast,Plasma,40 ng/mL
same,AUC,[11],240 ng·h/mL
same,Cmax,[12],454 ng/mL
same,Tmax,[13],2 h
same,Tmax,[14],1 h
same,AUC/dose,Rattus norvegicus [15],18.703 µg·min/mL
same,AUC(0-inf),[16],386 ng·h/mL
same,Clast,Rattus norvegicus [17],1 ng/mL
same,Cmax,[18],118 ng/mL
same,AUC(0-inf),[19],312 ng·h/mL
same,Kp,[20],34.5
same,AUC,[21],82.7 ng·h/mL
same,AUC/dose,Rattus norvegicus [22],4.63 µg·min/mL
same,Tmax,[23],0.75 h
Cc1c(C(=O)NCCCN2CCN(c3cccc(Cl)c3)CC2)cc(-c2ccccc2)n1C,Activity,Mus musculus [2],inactive
Cc1c(C(=O)NCCCN2CCN(c3cccc(Cl)c3)CC2)cc(-c2ccccc2)n1N1CCCCC1,IC50,[24],0.441 µM
same,IC50,[25],0.11 µM
same,IC50,[26],0.448 µM
CCn1c(-c2ccccc2)cc(C(=O)NCCCN2CCN(c3cccc(C)c3C)CC2)c1C,Activity,Mus musculus [27],Active
Cc1[nH]c(-c2ccccc2)cc1C(=O)NCCCN1CCN(c2cccc(Cl)c2Cl)CC1 [listing 2 of 2 here],IC50,[25],0.137 µM
same,Activity,Mus musculus [28],<50%
same,IC50,D(3) dopamine receptor,0.334 µM
same,IC50,[29],0.456 µM
same,IC50,[30],1.41 µM
same,IC50,D(4) dopamine receptor,1.84 µM
same,IC50,[31],0.117 µM
same,IC50,D(2) dopamine receptor,1.07 µM
CCCn1c(-c2ccccc2)cc(C(=O)NCCCN2CCN(c3cccc(C)c3C)CC2)c1C,IC50,[24],0.129 µM
same,IC50,[25],0.076 µM
same,IC50,[26],0.225 µM
Cc1c(C(=O)NCCCN2CCN(c3cccc(Cl)c3Cl)CC2)cc(-c2ccccc2)n1N1CCCCC1,IC50,[29],0.493 µM
same,Activity,Mus musculus [1],inactive
same,Activity,Mus musculus [2],Active

# — ChEMBL document CHEMBL1154983, “Arylpiperazine-containing pyrrole 3-carboxamide derivatives targeting serotonin 5-HT(2A), 5-HT(2C), and the serotonin transporter as a potential antidepressant” (Bioorg Med Chem Lett, 2010)
